Assay results from ChEMBL document CHEMBL3407460, “Synthesis of novel thiazole-based 8,9-dihydro-7H-pyrimido[4,5-b][1,4]diazepines as potential antitumor and antifungal agents” (2015).
≈ marks a conversion by molar mass, not a printed value.

Experiments:
Format in all cases: functional
Candida albicans [1] = test: Antifungal activity against Candida albicans ATCC 10231 assessed as growth inhibition at 15.62 ug/ml after 48 hrs by broth microdilution method; conditions: ATCC 10231, 48 h
In short: (§1)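 CLSI M27-A3 broth microdilution in RPMI-1640. Compound stocks were made in DMSO (final at most 1%) and tested at final levels of 250 to 0.98. Inoculum was 1–5 × 10^3 CFU/mL, incubated 48 h at 30 °C in a moist, dark chamber. Growth and sterility control wells were included.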

Cryptococcus neoformans [2] = test: Antifungal activity against Cryptococcus neoformans ATCC 32264 assessed as growth inhibition at 62.5 ug/ml after 48 hrs by broth microdilution method; conditions: ATCC 32264, 48 h; in short: as §1
Cryptococcus neoformans [3] = test: Antifungal activity against Cryptococcus neoformans ATCC 32264 assessed as growth inhibition at 15.62 ug/ml after 48 hrs by broth microdilution method; conditions: ATCC 32264, 48 h; in short: as §1
Cryptococcus neoformans [4] = test: Antifungal activity against Cryptococcus neoformans ATCC 32264 assessed as growth inhibition at 31.25 ug/ml after 48 hrs by broth microdilution method; conditions: ATCC 32264, 48 h; in short: as §1
Candida albicans [5] = test: Antifungal activity against Candida albicans ATCC 10231 assessed as growth inhibition at 125 ug/ml after 48 hrs by broth microdilution method; conditions: ATCC 10231, 48 h; in short: as §1
Cryptococcus neoformans [6] = test: Antifungal activity against Cryptococcus neoformans ATCC 32264 assessed as growth inhibition at 7.81 ug/ml after 48 hrs by broth microdilution method; conditions: ATCC 32264, 48 h; in short: as §1
Cryptococcus neoformans [7] = test: Antifungal activity against Cryptococcus neoformans ATCC 32264 assessed as growth inhibition at 125 ug/ml after 48 hrs by broth microdilution method; conditions: ATCC 32264, 48 h; in short: as §1
Candida albicans [8] = test: Antifungal activity against Candida albicans ATCC 10231 assessed as growth inhibition at 62.5 ug/ml after 48 hrs by broth microdilution method; conditions: ATCC 10231, 48 h; in short: as §1
Candida albicans [9] = test: Antifungal activity against Candida albicans ATCC 10231 assessed as growth inhibition at 250 ug/ml after 48 hrs by broth microdilution method; conditions: ATCC 10231, 48 h; in short: as §1
Candida albicans [10] = test: Antifungal activity against Candida albicans ATCC 10231 assessed as growth inhibition at 7.81 ug/ml after 48 hrs by broth microdilution method; conditions: ATCC 10231, 48 h; in short: as §1
Cryptococcus neoformans [11] = test: Antifungal activity against Cryptococcus neoformans ATCC 32264 assessed as growth inhibition at 250 ug/ml after 48 hrs by broth microdilution method; conditions: ATCC 32264, 48 h; in short: as §1
Candida albicans [12] = test: Antifungal activity against Candida albicans ATCC 10231 assessed as growth inhibition at 31.25 ug/ml after 48 hrs by broth microdilution method; conditions: ATCC 10231, 48 h; in short: as §1
Cryptococcus neoformans [13] = test: Antifungal activity against Cryptococcus neoformans ATCC 32264 assessed as growth inhibition at 3.9 ug/ml after 48 hrs by broth microdilution method; conditions: ATCC 32264, 48 h; in short: as §1
Candida albicans [14] = test: Antifungal activity against Candida albicans ATCC 10231 assessed as growth inhibition at 3.9 ug/ml after 48 hrs by broth microdilution method; conditions: ATCC 10231, 48 h; in short: as §1
Cryptococcus neoformans [15] = test: Antifungal activity against Cryptococcus neoformans IM 00319 clinical isolate after 48 hrs by broth microdilution method; conditions: IM 00319, 48 h
In short: (§2)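 Clinical isolates from the Malbrán Institute were grown on Sabouraud-chloramphenicol agar for 48 h at 30 °C, kept on Sabouraud-dextrose agar and subcultured every 15 days. Endpoints MIC100, MIC80 and MIC50 were taken from % inhibition dose-response curves.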

Cryptococcus neoformans [16] = test: Antifungal activity against Cryptococcus neoformans IM 052470 clinical isolate after 48 hrs by broth microdilution method; conditions: IM 052470, 48 h; in short: as §2
Cryptococcus neoformans [17] = test: Antifungal activity against Cryptococcus neoformans IM 972751 clinical isolate after 48 hrs by broth microdilution method; conditions: IM 972751, 48 h
In short: (§3)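 Clinical isolates from the Malbrán Institute were grown on Sabouraud-chloramphenicol agar for 48 h at 30 °C, kept on Sabouraud-dextrose agar and subcultured every 15 days. M27-A3 RPMI-1640 microdilution used 1–5 × 10^3 CFU/mL, 48 h at 30 °C, OD405 read, triplicate. Endpoints MIC100, MIC80 and MIC50 were taken from % inhibition dose-response curves.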

Cryptococcus neoformans [18] = test: Antifungal activity against Cryptococcus neoformans IM 972724 clinical isolate after 48 hrs by broth microdilution method; conditions: IM 972724, 48 h; in short: as §3
Cryptococcus neoformans [19] = test: Antifungal activity against Cryptococcus neoformans IM 031706 clinical isolate after 48 hrs by broth microdilution method; conditions: IM 031706, 48 h; in short: as §2
Cryptococcus neoformans [20] = test: Antifungal activity against Cryptococcus neoformans IM 983040 clinical isolate after 48 hrs by broth microdilution method; conditions: IM 983040, 48 h; in short: as §3
Cryptococcus neoformans [21] = test: Antifungal activity against Cryptococcus neoformans IM 961951 clinical isolate after 48 hrs by broth microdilution method; conditions: IM 961951, 48 h; in short: as §3
Cryptococcus neoformans [22] = test: Antifungal activity against Cryptococcus neoformans IM 042074 clinical isolate after 48 hrs by broth microdilution method; conditions: IM 042074, 48 h; in short: as §3
Cryptococcus neoformans [23] = test: Antifungal activity against Cryptococcus neoformans IM 983036 clinical isolate after 48 hrs by broth microdilution method; conditions: IM 983036, 48 h; in short: as §3
Cryptococcus neoformans [24] = test: Antifungal activity against Cryptococcus neoformans IM 031631 clinical isolate after 48 hrs by broth microdilution method; conditions: IM 031631, 48 h; in short: as §3
Cryptococcus neoformans [25] = test: Antifungal activity against Cryptococcus neoformans ATCC 32264 after 48 hrs by broth microdilution method; conditions: ATCC 32264, 48 h

Compound: Nc1nc(N)c2c(n1)NC(c1sc(Cl)nc1Cl)CC(c1ccc3c(c1)OCO3)=N2 (stereo unspecified)
- inhibition at 15.62 µg/mL (Candida albicans [1]): 0%
- inhibition at 62.5 µg/mL (Cryptococcus neoformans [2]): 19.5%
- inhibition at 15.62 µg/mL (Cryptococcus neoformans [3]): 5.35%
- inhibition at 31.25 µg/mL (Cryptococcus neoformans [4]): 7.07%
- inhibition at 125 µg/mL (Candida albicans [5]): 48.1%
- inhibition at 7.81 µg/mL (Cryptococcus neoformans [6]): 3.92%
- inhibition at 125 µg/mL (Cryptococcus neoformans [7]): 36.9%
- inhibition at 62.5 µg/mL (Candida albicans [8]): 41.6%
- inhibition at 250 µg/mL (Candida albicans [9]): 56.8%
- inhibition at 7.81 µg/mL (Candida albicans [10]): 0%
- inhibition at 250 µg/mL (Cryptococcus neoformans [11]): 58.5%
- inhibition at 31.25 µg/mL (Candida albicans [12]): 24.3%
- inhibition at 3.9 µg/mL (Cryptococcus neoformans [13]): 0%
- inhibition at 3.9 µg/mL (Candida albicans [14]): 0%

Compound: Nc1nc(N)c2c(n1)NC(c1sc(Cl)nc1Cl)CC(c1ccccc1)=N2 (stereo unspecified)
- inhibition at 15.62 µg/mL (Candida albicans [1]): 62%
- inhibition at 62.5 µg/mL (Cryptococcus neoformans [2]): 21.8%
- inhibition at 15.62 µg/mL (Cryptococcus neoformans [3]): 2.53%
- inhibition at 31.25 µg/mL (Cryptococcus neoformans [4]): 7%
- inhibition at 125 µg/mL (Candida albicans [5]): 100%
- inhibition at 7.81 µg/mL (Cryptococcus neoformans [6]): 0%
- MFC (Cryptococcus neoformans [15]): 62.5 µg/mL (≈ 154 µM)
- MIC50 (Cryptococcus neoformans [15]): 31.2 µg/mL (≈ 76.8 µM)
- MIC80 (Cryptococcus neoformans [15]): 31.2 µg/mL (≈ 76.8 µM)
- MIC (Cryptococcus neoformans [15]; read-out: MIC100): 62.5 µg/mL (≈ 154 µM)
- MFC (Cryptococcus neoformans [16]): 62.5 µg/mL (≈ 154 µM)
- MIC50 (Cryptococcus neoformans [16]): 7.8 µg/mL (≈ 19.2 µM)
- MIC80 (Cryptococcus neoformans [16]): 31.2 µg/mL (≈ 76.8 µM)
- MIC (Cryptococcus neoformans [16]; read-out: MIC100): 62.5 µg/mL (≈ 154 µM)
- MFC (Cryptococcus neoformans [17]): 62.5 µg/mL (≈ 154 µM)
- MIC50 (Cryptococcus neoformans [17]): 31.2 µg/mL (≈ 76.8 µM)
- MIC80 (Cryptococcus neoformans [17]): 31.2 µg/mL (≈ 76.8 µM)
- MIC (Cryptococcus neoformans [17]; read-out: MIC100): 62.5 µg/mL (≈ 154 µM)
- inhibition at 125 µg/mL (Cryptococcus neoformans [7]): 74.3%
- MFC (Cryptococcus neoformans [18]): 31.2 µg/mL (≈ 76.8 µM)
- MIC50 (Cryptococcus neoformans [18]): 15.6 µg/mL (≈ 38.4 µM)
- MIC80 (Cryptococcus neoformans [18]): 31.2 µg/mL (≈ 76.8 µM)
- MIC (Cryptococcus neoformans [18]; read-out: MIC100): 31.2 µg/mL (≈ 76.8 µM)
- inhibition at 62.5 µg/mL (Candida albicans [8]): 100%
- MFC (Cryptococcus neoformans [19]): 62.5 µg/mL (≈ 154 µM)
- MIC50 (Cryptococcus neoformans [19]): 31.2 µg/mL (≈ 76.8 µM)
- MIC80 (Cryptococcus neoformans [19]): 31.2 µg/mL (≈ 76.8 µM)
- MIC (Cryptococcus neoformans [19]; read-out: MIC100): 62.5 µg/mL (≈ 154 µM)
- MFC (Cryptococcus neoformans [20]): 62.5 µg/mL (≈ 154 µM)
- MIC50 (Cryptococcus neoformans [20]): 7.8 µg/mL (≈ 19.2 µM)
- MIC80 (Cryptococcus neoformans [20]): 31.2 µg/mL (≈ 76.8 µM)
- MIC (Cryptococcus neoformans [20]; read-out: MIC100): 31.2 µg/mL (≈ 76.8 µM)
- MFC (Cryptococcus neoformans [21]): 31.2 µg/mL (≈ 76.8 µM)
- MIC50 (Cryptococcus neoformans [21]): 15.6 µg/mL (≈ 38.4 µM)
- MIC80 (Cryptococcus neoformans [21]): 31.2 µg/mL (≈ 76.8 µM)
- MIC (Cryptococcus neoformans [21]; read-out: MIC100): 31.2 µg/mL (≈ 76.8 µM)
- inhibition at 250 µg/mL (Candida albicans [9]): 100%
- MFC (Cryptococcus neoformans [22]): 62.5 µg/mL (≈ 154 µM)
- MIC50 (Cryptococcus neoformans [22]): 15.6 µg/mL (≈ 38.4 µM)
- MIC80 (Cryptococcus neoformans [22]): 31.2 µg/mL (≈ 76.8 µM)
- MIC (Cryptococcus neoformans [22]; read-out: MIC100): 31.2 µg/mL (≈ 76.8 µM)
- inhibition at 7.81 µg/mL (Candida albicans [10]): 21.5%
- inhibition at 250 µg/mL (Cryptococcus neoformans [11]): 100%
- inhibition at 31.25 µg/mL (Candida albicans [12]): 100%
- inhibition at 3.9 µg/mL (Cryptococcus neoformans [13]): 0%
- inhibition at 3.9 µg/mL (Candida albicans [14]): 4.92%
- MFC (Cryptococcus neoformans [23]): 31.2 µg/mL (≈ 76.8 µM)
- MIC50 (Cryptococcus neoformans [23]): 15.6 µg/mL (≈ 38.4 µM)
- MIC80 (Cryptococcus neoformans [23]): 31.2 µg/mL (≈ 76.8 µM)
- MIC (Cryptococcus neoformans [23]; read-out: MIC100): 31.2 µg/mL (≈ 76.8 µM)
- MFC (Cryptococcus neoformans [24]): 62.5 µg/mL (≈ 154 µM)
- MIC50 (Cryptococcus neoformans [24]): 31.2 µg/mL (≈ 76.8 µM)
- MIC80 (Cryptococcus neoformans [24]): 31.2 µg/mL (≈ 76.8 µM)
- MIC (Cryptococcus neoformans [24]; read-out: MIC100): 62.5 µg/mL (≈ 154 µM)
- MFC (Cryptococcus neoformans [25]): 31.2 µg/mL (≈ 76.8 µM)
- MIC50 (Cryptococcus neoformans [25]): 15.6 µg/mL (≈ 38.4 µM)
- MIC80 (Cryptococcus neoformans [25]): 31.2 µg/mL (≈ 76.8 µM)
- MIC (Cryptococcus neoformans [25]; read-out: MIC100): 31.2 µg/mL (≈ 76.8 µM)

Compound: Nc1nc(N)c2c(n1)NC(c1sc(Cl)nc1Cl)CC(c1ccc(F)cc1)=N2 (stereo unspecified)
- inhibition at 15.62 µg/mL (Candida albicans [1]): 17.9%
- inhibition at 62.5 µg/mL (Cryptococcus neoformans [2]): 12.8%
- inhibition at 15.62 µg/mL (Cryptococcus neoformans [3]): 7.17%
- inhibition at 31.25 µg/mL (Cryptococcus neoformans [4]): 11%
- inhibition at 125 µg/mL (Candida albicans [5]): 51.7%
- inhibition at 7.81 µg/mL (Cryptococcus neoformans [6]): 5.01%
- inhibition at 125 µg/mL (Cryptococcus neoformans [7]): 24.6%
- inhibition at 62.5 µg/mL (Candida albicans [8]): 43.3%
- inhibition at 250 µg/mL (Candida albicans [9]): 59.9%
- inhibition at 7.81 µg/mL (Candida albicans [10]): 0%
- inhibition at 250 µg/mL (Cryptococcus neoformans [11]): 25.5%
- inhibition at 31.25 µg/mL (Candida albicans [12]): 21.3%
- inhibition at 3.9 µg/mL (Cryptococcus neoformans [13]): 3.83%
- inhibition at 3.9 µg/mL (Candida albicans [14]): 0%
